ChEMBL document CHEMBL1124884, “Potent renin inhibitory peptides containing hydrophilic end groups” (J Med Chem, 1990)
pIC50: −log10 of the molar value. ≈ marks a conversion by molar mass, not a printed value. *1 amine or outer side, *2 acyl side, *3 side chain or, on linkers, in order; H or OH if unused. Where a SMILES comes first, the peptide text is derived from it. [ ]: non-standard residue; d: D form. The star is where a group is joined. Leuψ((S)CH(OH)CH2)dVal = CC(C)C[C@H](N[*:1])[C@@H](O)C[C@@H](C(=O)[*:2])C(C)C; X2 = OC[C@H]1O[C@H](O)[C@H](N*)[C@@H](O)[C@H]1O; NMeH = CN[C@@H](Cc1c[nH]cn1)C(=O)O; NHCH2(2-pyridyl) = c1ccc(CN*)nc1; NHC(CH2OH)3 = OCC(CO)(CO)N*; Boc = CC(C)(C)OC(=O)*; CO = O=C([*:1])[*:2]

Tests used:
Renin (Homo sapiens) [1] = target: Renin (Homo sapiens) (UniProt P00797); assay: Tested in vitro for inhibitory activity against plasma renin in human plasma
Chain of Renin (Homo sapiens) (P00797 whole entry, looked up): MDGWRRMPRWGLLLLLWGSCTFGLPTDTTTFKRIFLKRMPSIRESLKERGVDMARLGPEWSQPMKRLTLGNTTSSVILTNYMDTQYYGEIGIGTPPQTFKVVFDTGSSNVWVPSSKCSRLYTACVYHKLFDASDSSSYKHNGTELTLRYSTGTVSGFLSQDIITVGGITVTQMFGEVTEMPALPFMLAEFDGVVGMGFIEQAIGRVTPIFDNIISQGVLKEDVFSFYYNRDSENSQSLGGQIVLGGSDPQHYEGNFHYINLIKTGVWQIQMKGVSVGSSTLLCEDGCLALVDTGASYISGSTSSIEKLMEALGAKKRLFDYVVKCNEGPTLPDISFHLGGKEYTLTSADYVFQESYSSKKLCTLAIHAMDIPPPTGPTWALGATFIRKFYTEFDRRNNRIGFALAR

Renin (Homo sapiens) [2] = target: Renin (Homo sapiens) (UniProt P00797); assay: Maximum hypotensive activity, the magnitude of the human renin dependent blood pressure component was measured (administered intravenously.)
[3] = Solubility in water at 37 degrees Centigrade; type: physicochemical; conditions: read-out: S
Summary of the method: (§1)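 Visual estimate: compound added to distilled water in a series of clear tubes at 1-100 mg/mL, tubes shaken, observed first at 25 °C and again after 30 min in a 37 °C water bath.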

Renin (Homo sapiens) [4] = target: Renin (Homo sapiens) (UniProt P00797); assay: Maximum hypotensive activity, the magnitude of the human renin dependent blood pressure component was measured. (administered perorally)
[5] = Solubility in water at 25 degrees Centigrade; type: physicochemical; conditions: read-out: S
Summary of the method: as §1

| Compound | pIC50 (Renin (Homo sapiens) [1]) | Hypotensive activity (Renin (Homo sapiens) [2]) [mmHg] | solubility [3] [µg/mL] | Hypotensive activity (Renin (Homo sapiens) [4]) [mmHg] | solubility [5] [µg/mL] |
| --- | --- | --- | --- | --- | --- |
| CC[C@H](C)[C@H](NC(=O)[C@H](C[C@H](O)[C@H](CC(C)C)NC(=O)[C@H](Cc1c[nH]cn1)N(C)C(=O)[C@H](Cc1ccccc1)NC(=O)[C@@H]1CCCN1C(=O)OC(C)(C)C)C(C)C)C(=O)NCc1ccccn1 (Boc-PF[NMeH][Leuψ((S)CH(OH)CH2)dVal]I-{NHCH2(2-pyridyl)}) | 9.59 | 25 | < 1000 | 24 | < 1000 |
| CC[C@H](C)[C@H](NC(=O)[C@H](C[C@H](O)[C@H](CC(C)C)NC(=O)[C@H](Cc1c[nH]cn1)N(C)C(=O)[C@H](Cc1ccccc1)NC(=O)[C@@H]1CCCN1C(=O)NC(CO)(CO)CO)C(C)C)C(=O)NCc1ccccn1 ({NHC(CH2OH)3-CO}-PF[NMeH][Leuψ((S)CH(OH)CH2)dVal]I-{NHCH2(2-pyridyl)}) | 9.48 | 40 | 1000 (≈ 1020 µM) | 38 | 1000 (≈ 1020 µM) |
| CC[C@H](C)[C@H](NC(=O)[C@H](C[C@H](O)[C@H](CC(C)C)NC(=O)[C@H](Cc1c[nH]cn1)N(C)C(=O)[C@H](Cc1ccccc1)NC(=O)[C@@H]1CCCN1C(=O)OC(C)(C)C)C(C)C)C(=O)NC(CO)(CO)CO (Boc-PF[NMeH][Leuψ((S)CH(OH)CH2)dVal]I-{NHC(CH2OH)3}) | 9.59 | 30 | < 1000 | 35 | 1000 (≈ 1060 µM) |
| CC[C@H](C)[C@H](NC(=O)[C@H](C[C@H](O)[C@H](CC(C)C)NC(=O)[C@H](Cc1c[nH]cn1)N(C)C(=O)[C@H](Cc1ccccc1)NC(=O)[C@@H]1CCCN1C(=O)N[C@@H]1[C@@H](O)[C@@H](O)[C@@H](CO)O[C@@H]1O)C(C)C)C(=O)NCc1ccccn1 ({X2-CO}-PF[NMeH][Leuψ((S)CH(OH)CH2)dVal]I-{NHCH2(2-pyridyl)}) | – | 36 | – | 37 | – |
| CC[C@H](C)[C@H](NC(=O)[C@H](C[C@H](O)[C@H](CC(C)C)NC(=O)[C@H](Cc1cnc[nH]1)N(C)C(=O)[C@H](Cc1ccccc1)NC(=O)[C@@H]1CCCN1C(=O)N[C@@H]1[C@@H](O)[C@@H](O)[C@@H](CO)O[C@@H]1O)C(C)C)C(=O)NCc1ccccn1 ({X2-CO}-PF[NMeH][Leuψ((S)CH(OH)CH2)dVal]I-{NHCH2(2-pyridyl)}) | 9.31 | – | < 2000 | – | < 2000 |
